This is a sample that favours compounds with a hit; in the whole collection about 1% have one here.
Xi reactivation: activators of X-chromosome reactivation in mouse fibroblasts. 0.055% of 360,000 active. AID 743238. XiGFP mouse fibroblasts, % GFP-positive cells imaging, 3 d; cells co-treated with 5-aza-dC sensitizer; scaled so ellipticine positive control = 100%. activation, % at 7.58 µM;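 active = mean normalized replicate activation at least 10% and every replicate at or above 10%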
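Assay system: SV40-immortalized XiGFP fibroblast cells, line 68-5-11; buffer or medium: DMEM plus 5-aza-dC sensitizer; compound: one concentration, pinned; timing: compounds 3 days, fix/stain 15 min at room temperature; benchmarks: positive control ellipticine, 6 µM final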
CaV13 ICDI inh: Disruptors of the CACNA1D IQ motif to Ca2+-dependent inactivation inhibitor domain association, primary screening, Förster resonance energy transfer in intact living …. HEK cells, CFP/YFP FRET ICDI-IQ, plate reader, 10 min; percent FRET-ratio fall versus neutral wells. inhibition, % at 12.3 µM. 0.098% of 340,000 active. AID 743397;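 active = mean replicate inhibition of at least 30% and at least 1% of replicates passing that level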
INS-1E GSIS act: primary screen for activators of insulin secretion dependent on glucose, INS-1E cells, GLuc reporter luminescence; INS-1E GLuc reporter insulin secretion, 2-3 h; activation, % at 16.6 µM; 0.61% of 370,000 active;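 active = lowest replicate activation of at least 40%, so every replicate reaches that level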
GAA850 FXN act: activators of GAA850 frataxin (FXN) promoter | HEK293 lucGAA850 FXN promoter luciferase reporter, 24 h; percent of 10 µM SAHA response | activation, % at 6 µM | 0.56% of 360,000 active | AID 540364;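 active = activation above the average of all compounds screened plus 3 SD, cutoff fixed separately per campaign, cut at about 7.5% in these data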
Of the large screens only hits and unclear results are named; the others gave an inactive call; ! = not active in a repeat.

CO[C@H]1CN(C)C(=O)c2ccc(NC(=O)C3CCCCC3)cc2OC[C@@H](C)NC[C@@H]1C	none (no result: CaV13 ICDI inh, GAA850 FXN act)
COc1ccc(C(O)c2nccc3cc(OC)c(OC)cc23)cc1OC (configuration not stated)	INS-1E GSIS act 83
CCOc1ccc(C2C(C#N)=C(N)Oc3cc(O)ccc32)cc1OCC (configuration not stated)	CaV13 ICDI inh 58
C[C@@H]1CN([C@H](C)CO)S(=O)(=O)c2ccc(C#CC3CC3)cc2O[C@@H]1CN(C)C(=O)c1cccnc1	none (no result: CaV13 ICDI inh, GAA850 FXN act)
COc1ccccc1/C=C/C(=O)OCCCN(C)C	Xi reactivation 71
CCCC(=O)Nc1ccc2c(c1)C(=O)N(C)[C@H]1CC[C@@H](CC(=O)NCC3CC3)O[C@@H]1CO2	none (no result: CaV13 ICDI inh, GAA850 FXN act)
CC(=O)Nc1ccc2c(c1)C(=O)N(C)[C@H]1CC[C@H](CC(=O)N3CCc4ccccc4C3)O[C@H]1CO2	none (no result: CaV13 ICDI inh, GAA850 FXN act)
O=c1oc(-c2ccc(O)c(O)c2)cc2cc(O)cc(O)c12	none (no result: Xi reactivation, CaV13 ICDI inh)
COc1ccc(CCC(=O)Nc2ccc(C)c(S(=O)(=O)N(C)C)c2)cc1OC	none
Cc1noc(C)c1NC(=O)N(C)C[C@H]1Oc2c(NC(=O)C3CCCCC3)cccc2C(=O)N([C@H](C)CO)C[C@@H]1C	INS-1E GSIS act 41!
COc1cc(C(=O)Nc2ccccc2C(=O)NCc2cccnc2)cc(OC)c1OC	none
CO[C@@H]1CN(C)C(=O)c2cc(NC(=O)c3ccccc3F)ccc2OC[C@H](C)N(C(C)=O)C[C@H]1C	none (no result: CaV13 ICDI inh, GAA850 FXN act)
O=c1c2ccccc2sc2ccc(NCCCN3CCOCC3)cc12	none
C[C@@H]1CN([C@@H](C)CO)C(=O)c2cccc(NC(=O)C3CC3)c2O[C@@H]1CN(C)C(=O)NC1CCCCC1	none (no result: CaV13 ICDI inh, GAA850 FXN act)
C[C@H](CO)N1C[C@H](C)[C@H](CN(C)Cc2ccc(C(F)(F)F)cc2)OCCCC[C@H](C)Oc2ccc(NS(=O)(=O)c3cn(C)cn3)cc2C1=O	none (no result: CaV13 ICDI inh, GAA850 FXN act)
COCCNc1nc(Oc2cccc(F)c2)c2sccc2n1	none
CCOC(=O)c1c(C)n(C)c2ccc(OCC(O)CN3CCC(C)CC3)cc12 (configuration not stated)	CaV13 ICDI inh 40
CCCCC[C@@H](/C=C/C1C(=O)C=C[C@H]1C/C=C\CCCC(=O)OC)OC(C)=O (some centres not stated)	INS-1E GSIS act 46
CCC(=O)Nc1ccc(N2CCCCC2)cc1	none (no result: Xi reactivation, CaV13 ICDI inh)
O=C(CSc1nc2ccccc2c(=O)n1-c1ccccc1)NCc1ccc2c(c1)OCO2	INS-1E GSIS act 110 (no result: Xi reactivation)
COc1ccc(C2C(C#N)=C(N)Oc3cc(O)ccc32)cc1Cl (configuration not stated)	CaV13 ICDI inh active
NC(=O)c1cc2ccc(O)cc2oc1=NCc1ccccc1	CaV13 ICDI inh 33 (no result: Xi reactivation)
CCNc1nc(NC(C)CC)nc(ON=C(C)C)n1 (configuration not stated)	INS-1E GSIS act 56
CC1CCCCC1NC(=O)CN1C(=O)c2cccc(N)c2C1=O (configuration not stated)	CaV13 ICDI inh active
COc1ccc(C(=O)Nc2ccccc2C(=O)Nc2ccncc2)cc1	INS-1E GSIS act 45
COc1ccccc1-c1cnc2c(c1)C(=O)N([C@H](C)CO)C[C@@H](C)[C@H](CN(C)Cc1cccnc1)O2	none (no result: CaV13 ICDI inh, GAA850 FXN act)
COc1ccc2c(c1)C(=NNC(=O)c1ccccn1)c1cc(OC)ccc1-2	INS-1E GSIS act 146
C[C@@H]1CN([C@@H](C)CO)C(=O)c2cccc(NC(=O)Nc3ccc(F)cc3)c2O[C@@H]1CN(C)C(=O)Nc1ccc(F)cc1	none (no result: CaV13 ICDI inh, GAA850 FXN act)
COc1ccc(OCc2n(CC(=O)OC3CC(C)CCC3C(C)C)c3ccccc3[n+]2C)cc1 (configuration not stated)	INS-1E GSIS act 271
COc1ccc(-c2nnn(CC(=O)c3c[nH]c4ccccc34)n2)cc1OC	none (no result: Xi reactivation, CaV13 ICDI inh)
C#CCOc1ccc(C2C(C#N)=C(N)Oc3cc(O)ccc32)cc1 (configuration not stated)	CaV13 ICDI inh active
O=C(NCc1ccccc1)[C@@H]1[C@@H](CO)[C@@H]2Cn3c(cccc3=O)[C@H]1N2C(=O)CC1CC1	none (no result: CaV13 ICDI inh, GAA850 FXN act)
Cc1c(CCOC(=O)CC23CC4CC(CC(C4)C2)C3)sc[n+]1CC(=O)c1ccc(Br)cc1	none (no result: Xi reactivation, INS-1E GSIS act)
CNc1nc(SCc2ccccc2)nc(N2CCOCC2)n1	INS-1E GSIS act 50 (no result: Xi reactivation)
CCCN(C#N)c1nc(NCC)nc(NC(C)C)n1	none (no result: Xi reactivation, INS-1E GSIS act)
Nc1c(-c2ccccc2)nc2ncccn12	INS-1E GSIS act 49 (no result: GAA850 FXN act)
Cc1ccccc1NC(=O)CN1C(=O)S/C(=C/c2cccnc2)C1=O	INS-1E GSIS act 40
O=C(CS(=O)c1ccc(C(F)(F)F)cc1[N+](=O)[O-])Oc1ccccc1 (configuration not stated)	none (no result: Xi reactivation, INS-1E GSIS act)
COC(=O)C1=C(C)N(Cc2ccc(C(F)(F)F)cc2)C(=NCC2CC2)NC1c1ccccc1 (configuration not stated)	INS-1E GSIS act 60 (no result: GAA850 FXN act)
O=C(c1cccc(C(F)(F)F)c1)N1CCCC1	none (no result: Xi reactivation)
CCOc1cc(OCC)nc(S(C)(=O)=O)n1	INS-1E GSIS act 49
CC(=O)N(C)C[C@H]1Oc2ncc(C3=CCCC3)cc2C(=O)N([C@@H](C)CO)C[C@H]1C	none (no result: CaV13 ICDI inh, GAA850 FXN act)
CC(C)C[C@H](NC(=O)c1nc[nH]c1C(=O)NC1CCN(C(=O)OC(C)(C)C)CC1)C(=O)OC(C)(C)C	INS-1E GSIS act 346
Cc1[nH]c2ccccc2c1/C=N/Nc1ccc([N+](=O)[O-])cc1	Xi reactivation 75
Cc1noc(C)c1NC(=O)N(C)C[C@@H]1OCCCC[C@@H](C)Oc2ccc(NS(=O)(=O)c3ccc(Cl)cc3)cc2C(=O)N([C@H](C)CO)C[C@@H]1C	none (no result: CaV13 ICDI inh, GAA850 FXN act)
CCOC(=O)c1ccc(NC(=O)c2cccc3c2C(=O)N(CC2CCCO2)C3)cc1 (configuration not stated)	none
O=C(Nc1ccc(F)c(Cl)c1)c1ccc2c(=O)n3c(nc2c1)CCCCC3	none (no result: Xi reactivation, INS-1E GSIS act)
O=[N+]([O-])c1ccc(N2N=C(c3ccccc3)CC2c2ccccc2O)cc1 (configuration not stated)	Xi reactivation 32
Cc1ccc(CC2S/C(=N/c3ccccn3)NC2=O)cc1 (configuration not stated)	INS-1E GSIS act 58 (no result: Xi reactivation)
Cc1ccc(S(=O)(=O)CCC(=O)OCC(=O)Nc2cccc(S(=O)(=O)N3CCCCC3)c2)cc1	CaV13 ICDI inh 58
COCCNc1nc(NCc2ccccc2)nc2ccsc12	none (no result: INS-1E GSIS act)
COc1ccccc1-c1cnc2c(c1)C(=O)N([C@H](C)CO)C[C@@H](C)[C@@H](CN(C)C(C)=O)O2	INS-1E GSIS act 42 (no result: CaV13 ICDI inh, GAA850 FXN act)
CC(Sc1nc2ccc(C(=O)c3ccccc3)cc2[nH]1)C(=O)O (configuration not stated)	none
CCCc1c(C)c2ccc(OCC(C)=O)cc2oc1=O	INS-1E GSIS act 51 (no result: Xi reactivation)
CC(=O)Nc1cc2c(ccc3ccccc32)oc1=O	none
CCNc1nc(NC(C)C)nc(N(C)C#N)n1	INS-1E GSIS act 58
Cc1ccc(N(C(=O)c2csnn2)C(C(=O)NC(C)(C)C)c2ccncc2)cc1 (configuration not stated)	none (no result: Xi reactivation)
COc1ccccc1C(=O)c1cc2ccc(O)cc2oc1=O	CaV13 ICDI inh 144

Screening results from PubChem BioAssay.
